In PubChem BioAssay AID463192 (Sanford-Burnham Center for Chemical Genomics, 2010):
The source made the active and inactive calls.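 Rule for the calls: active = membrane recruitment of a green fluorescent kinase sensor scored by eye at 30% or more; inactive = the rest.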

Biological target: G-protein coupled receptor 55 (Homo sapiens) (UniProt Q9Y2T6)
Test: GPR55 agonists inducing PKCbII-GFP membrane recruitment, SAR follow-up, imaging, HEK293 (AID 463192)
In short: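 Material – HEK293 cells transiently expressing wild-type human GPR55 and PKC βII-GFP biosensor · Incubation – 15 min compound exposure at 37 °C · Technique – fluorescence microscopy of fixed cells, scored by eye · Evaluation – visual score (– to ++++) of PKC βII-GFP membrane translocation and blebbing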

G-protein coupled receptor 55 (Homo sapiens), sequence (Q9Y2T6 whole entry, looked up): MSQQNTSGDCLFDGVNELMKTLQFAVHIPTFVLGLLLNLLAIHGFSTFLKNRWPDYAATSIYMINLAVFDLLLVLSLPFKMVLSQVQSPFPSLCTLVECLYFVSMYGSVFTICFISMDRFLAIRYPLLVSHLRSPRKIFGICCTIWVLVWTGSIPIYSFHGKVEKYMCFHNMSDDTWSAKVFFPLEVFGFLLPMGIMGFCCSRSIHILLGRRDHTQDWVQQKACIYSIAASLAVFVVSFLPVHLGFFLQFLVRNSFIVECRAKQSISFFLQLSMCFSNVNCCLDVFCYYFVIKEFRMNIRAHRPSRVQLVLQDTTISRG

| Structure (SMILES) | outcome |
| --- | --- |
| Cc1occc1C(=O)Nc1ccc(OCc2ccccc2)cc1 | active; +++ |
| CN(C)S(=O)(=O)c1ccc(N2CCCC2)c(C(=O)N2CCN(c3ccc([N+](=O)[O-])cc3)CC2)c1 | active; +++ |
| CCCN(CCC)Cc1c(C(=O)NN=Cc2c[nH]c3ccccc23)nnn1-c1nonc1N | active; +++ |
| COc1ccccc1/C=C/C(=O)NC(=S)Nc1ccc(S(=O)(=O)N(C)c2ccccc2)cc1 | active; +++ |
| Cc1cccc(N2CCN(C(=O)c3cc(S(=O)(=O)N(C)C)ccc3N3CCCC3)CC2)c1C | active; +++ |
| COc1ccc(-c2csc(NC(=O)CSc3nnc4c(C)cc5ccccc5n34)n2)cc1 | active; +++ |
| COc1ccc2cc(C)c3nnc(SCC(=O)Nc4nc(-c5ccc(F)cc5)cs4)n3c2c1 | active; +++ |
| CC(C)Oc1ccc(S(=O)(=O)N2CCOCC2)cc1NC(=O)c1ccc(N2CCCC2=O)cc1 | active; +++ |
| COc1ccc(S(=O)(=O)N2CCOCC2)cc1NC(=O)c1cc2c(s1)CCCC2 | active; +++ |
